Laboratory results from ChEMBL document CHEMBL1138652, “Chlorothiophenecarboxamides as P1 surrogates of inhibitors of blood coagulation factor Xa” (Bioorg Med Chem Lett, 2004).
≈ marks a conversion by molar mass, not a printed value. Each block holds one compound with its values, some of them ahead of it.

Legend:
[1] = molecular target: Coagulation factor X (Homo sapiens, UniProt P00742); experiment: Inhibitory concentration against human serine protease factor Xa
In short: (§1)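 Human factor Xa, thrombin and trypsin were each monitored in vitro with a protease-specific chromogenic substrate. Inhibition was calculated from the ratio of optical density in drug-containing versus vehicle-containing assays.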

[2] = molecular target: Prothrombin (Homo sapiens, UniProt P00734); experiment: Inhibitory concentration against human thrombin activity; in short: as §1
[3] = molecular target: Trypsin (Homo sapiens, UniProt P07477+P07478+P35030); experiment: Inhibitory concentration against human trypsin activity; type: protein assay; in short: as §1
[4] = Maximum absorbable dose of compound after administration at dose of 10 mg/kg was determined; type: ADME, organism-based; design: dose 10 mg/kg; details: human
[5] = Solubility was determined; type: ADME; details: human
In short: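 Shake-flask solubility was measured in phosphate buffer at pH 7 and 37 °C.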

[6] = Area under curve concentration of compound at 6 hr after peroral administration at dose of 0.5 mg/kg in female dogs was determined; type: ADME, organism-based, Canis lupus familiaris; design: time < 6 hr, dose 0.5 mg/kg, route oral; details: dog, in vivo, po
In short: (§2)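 Pharmacokinetics were studied in male Wistar rats (N = 3), female Beagle dogs (N = 2) and female Cynomolgus monkeys (N = 2). Each animal received single intravenous and oral doses. Plasma concentration–time data gave Cmax, tmax, AUC, t1/2, CL, Vss and oral bioavailability.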

[7] = Area under curve concentration of compound after intravenous administration at dose of 0.2 mg/kg in female monkeys was determined; type: ADME, organism-based; design: dose 0.2 mg/kg, route intravenous; details: cercopithecidae, in vivo; in short: as §2
[8] = Clearance of compound after intravenous administration at dose of 0.2 mg/kg in male wistar rats was determined; type: ADME, organism-based; design: dose 0.2 mg/kg, route intravenous; details: rat, in vivo; in short: as §2
[9] = Maximum time taken for concentration of compound in plasma after peroral administration at dose of 0.5 mg/kg in female monkeys was determined; type: ADME, organism-based; design: dose 0.5 mg/kg, route oral; details: cercopithecidae, po; in short: as §2
[10] = Maximum plasma concentration after peroral administration of compound at dose of 0.5 mg/kg in female dogs was determined; type: ADME, organism-based, Canis lupus familiaris; design: dose 0.5 mg/kg, route oral; details: dog, po; in short: as §2
[11] = Maximum plasma concentration after peroral administration of compound at dose of 0.5 mg/kg in female monkeys was determined; type: ADME, organism-based; design: dose 0.5 mg/kg, route oral; details: cercopithecidae, po; in short: as §2
[12] = Maximum plasma concentration after peroral administration of compound at dose of 0.5 mg/kg in male wistar rats was determined; type: ADME, organism-based; design: dose 0.5 mg/kg, route oral; details: rat, po; in short: as §2
[13] = Maximum time taken for concentration of compound in plasma after peroral administration at dose of 0.5 mg/kg in female dogs was determined; type: ADME, organism-based, Canis lupus familiaris; design: dose 0.5 mg/kg, route oral; details: dog, po; in short: as §2
[14] = Clearance of compound after intravenous administration at dose of 0.2 mg/kg in female monkeys was determined; type: ADME, organism-based; design: dose 0.2 mg/kg, route intravenous; details: cercopithecidae, in vivo; in short: as §2
[15] = Area under curve concentration of compound after intravenous administration at dose of 0.2 mg/kg in male wistar rats was determined; type: ADME, organism-based; design: dose 0.2 mg/kg, route intravenous; details: rat, in vivo; in short: as §2
[16] = Area under curve concentration of compound at 6 hr after peroral administration at dose of 0.5 mg/kg in female monkeys was determined; type: ADME, organism-based; design: time < 6 hr, dose 0.5 mg/kg, route oral; details: cercopithecidae, in vivo, po; in short: as §2
[17] = Area under curve concentration of compound at 6 hr after peroral administration at dose of 0.5 mg/kg in male wistar rats was determined; type: ADME, organism-based; design: time < 6 hr, dose 0.5 mg/kg, route oral; details: rat, in vivo, po; in short: as §2
[18] = Bioavailability of compound after peroral administration at dose of 0.5 mg/kg in female dogs was determined; type: ADME, organism-based, Canis lupus familiaris; details: dog, in vivo, po, read-out: Bioavailabiility; in short: as §2
[19] = Bioavailability of compound after peroral administration at dose of 0.5 mg/kg in female monkeys was determined; type: ADME, organism-based; details: cercopithecidae, in vivo, po, read-out: Bioavailabiility; in short: as §2
[20] = Bioavailability of compound after peroral administration at dose of 0.5 mg/kg in male wistar rats was determined; type: ADME, organism-based; details: rat, in vivo, po, read-out: Bioavailabiility; in short: as §2
[21] = Maximum time taken for concentration of compound in plasma after peroral administration at dose of 0.5 mg/kg in male wistar rats was determined; type: ADME, organism-based; design: dose 0.5 mg/kg, route oral; details: rat, po; in short: as §2
[22] = Half life of compound after intravenous administration at dose of 0.2 mg/kg in female monkeys was determined; type: ADME, organism-based; design: dose 0.2 mg/kg, route intravenous; details: cercopithecidae, in vivo; in short: as §2
[23] = Half life of compound after intravenous administration at dose of 0.2 mg/kg in male wistar rats was determined; type: ADME, organism-based; design: dose 0.2 mg/kg, route intravenous; details: rat, in vivo; in short: as §2
[24] = Steady state volume of distribution of compound after intravenous administration at dose of […] was determined; type: ADME, organism-based, Canis lupus familiaris; design: route intravenous; details: dog, in vivo, read-out: Vss; in short: as §2
[25] = Steady state volume of distribution of compound after intravenous administration at dose of 0.2 mg/kg in female monkeys was determined; type: ADME, organism-based; design: dose 0.2 mg/kg, route intravenous; details: cercopithecidae, in vivo, read-out: Vss; in short: as §2
[26] = Steady state volume of distribution of compound after intravenous administration at dose of 0.2 mg/kg in male wistar rats was determined; type: ADME, organism-based; design: dose 0.2 mg/kg, route intravenous; details: rat, in vivo, read-out: Vss; in short: as §2
[27] = Clearance of compound after intravenous administration at dose of 0.15 mg/kg in female dogs was determined; details: dog, in vivo
[28] = Half life of compound after intravenous administration at dose of 0.15 mg/kg in female dogs was determined; details: dog, in vivo
[29] = Area under curve concentration of compound after intravenous administration at dose of 0.15 mg/kg in female dogs was determined; details: dog, in vivo

Chain of Coagulation factor X (P00742 41-179 limits assumed): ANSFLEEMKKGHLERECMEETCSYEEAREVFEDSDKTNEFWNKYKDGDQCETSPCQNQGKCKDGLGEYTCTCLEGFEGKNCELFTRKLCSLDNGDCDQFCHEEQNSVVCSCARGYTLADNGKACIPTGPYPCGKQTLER
Chain of Coagulation factor X (P00742 235-488 limits assumed): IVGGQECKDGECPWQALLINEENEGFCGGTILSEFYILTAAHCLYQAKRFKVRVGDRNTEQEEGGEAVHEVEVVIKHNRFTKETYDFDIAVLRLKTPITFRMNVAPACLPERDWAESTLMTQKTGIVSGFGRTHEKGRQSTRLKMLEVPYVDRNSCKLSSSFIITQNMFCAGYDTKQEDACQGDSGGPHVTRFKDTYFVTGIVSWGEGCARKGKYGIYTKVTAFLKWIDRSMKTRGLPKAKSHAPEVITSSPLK

SMILES: COC[C@@H](NC(=O)c1ccc(Cl)s1)C(=O)Nc1ccc(N2CCOCC2=O)c(C(F)(F)F)c1
IC50 [1]: 0.014 µM

SMILES: CC(C)C[C@@H](NC(=O)c1ccc(Cl)s1)C(=O)Nc1ccc(N2CCOCC2=O)cc1
IC50 [1]: 0.015 µM
IC50 [2]: > 10 µM
IC50 [3]: > 10 µM

SMILES: C[C@@H](NC(=O)c1ccc(Cl)s1)C(=O)Nc1ccc(N2CCOCC2=O)cc1
IC50 [1]: 0.059 µM
IC50 [2]: > 10 µM
IC50 [3]: > 10 µM

SMILES: COC[C@@H](NC(=O)c1ccc(Cl)s1)C(=O)Nc1ccc(N2CCOCC2=O)c(Cl)c1
IC50 [1]: 0.013 µM
IC50 [2]: > 10 µM
IC50 [3]: > 10 µM

SMILES: CC(C)C[C@@H](NC(=O)c1ccc(Cl)s1)C(=O)Nc1ccc(-n2ccccc2=O)cc1
IC50 [1]: 0.016 µM
IC50 [2]: > 10 µM
IC50 [3]: > 10 µM

SMILES: CCOC[C@@H](NC(=O)c1ccc(Cl)s1)C(=O)Nc1ccc(N2CCOCC2=O)c(C)c1
IC50 [1]: 0.01 µM
IC50 [2]: > 10 µM
IC50 [3]: > 10 µM

SMILES: O=C(CCc1ccc2nc(-c3ccc(Cl)s3)[nH]c2c1)Nc1ccc(N2CCOCC2=O)cc1F
IC50 [2]: > 10 µM

SMILES: CC(C)[C@@H](NC(=O)c1ccc(Cl)s1)C(=O)Nc1ccc(N2CCOCC2=O)cc1
IC50 [1]: 0.066 µM
IC50 [2]: > 10 µM
IC50 [3]: > 10 µM

SMILES: COC[C@@H](NC(=O)c1ccc(Cl)s1)C(=O)Nc1ccc(N2CCOCC2=O)c(F)c1
IC50 [1]: 0.022 µM
IC50 [2]: > 10 µM
IC50 [3]: > 10 µM

SMILES: COCCOC[C@@H](NC(=O)c1ccc(Cl)s1)C(=O)Nc1ccc(N2CCOCC2=O)c(C)c1
IC50 [1]: 0.011 µM
MAD [4]: 22 mg/kg
solubility [5]: 1050 µg/mL (≈ 2130 µM)

SMILES: CC[C@@H](NC(=O)c1ccc(Cl)s1)C(=O)Nc1ccc(N2CCOCC2=O)cc1
IC50 [1]: 0.02 µM
IC50 [2]: > 10 µM
IC50 [3]: > 10 µM

SMILES: O=C(N[C@@H](C(=O)Nc1ccc(N2CCOCC2=O)cc1)c1ccccc1)c1ccc(Cl)s1
IC50 [1]: 0.029 µM
IC50 [2]: > 10 µM
IC50 [3]: > 10 µM

SMILES: CCC[C@@H](NC(=O)c1ccc(Cl)s1)C(=O)Nc1ccc(N2CCOCC2=O)c(C)c1
IC50 [1]: 0.0095 µM
IC50 [2]: > 10 µM
IC50 [3]: > 10 µM

Next, values leading:

IC50 [1]: 0.012 µM
IC50 [2]: > 10 µM
IC50 [3]: > 10 µM
SMILES: CCC[C@@H](NC(=O)c1ccc(Cl)s1)C(=O)Nc1ccc(N2CCOCC2=O)cc1

IC50 [1]: 0.012 µM
IC50 [2]: > 10 µM
IC50 [3]: > 10 µM
MAD [4]: 1.9 mg/kg
solubility [5]: 92 µg/mL (≈ 192 µM)
SMILES: CCCOC[C@@H](NC(=O)c1ccc(Cl)s1)C(=O)Nc1ccc(N2CCOCC2=O)c(C)c1

IC50 [1]: 0.0072 µM
IC50 [2]: > 10 µM
IC50 [3]: > 10 µM
MAD [4]: 0.6 mg/kg
solubility [5]: 29 µg/mL (≈ 62.5 µM)
SMILES: Cc1cc(NC(=O)[C@@H](CC(C)C)NC(=O)c2ccc(Cl)s2)ccc1N1CCOCC1=O

AUC [6]: 211 ng·h/mL
AUC [7]: 803 ng·h/mL
clearance [8]: 15.7 mL/min/kg
Tmax [9]: 30 min
IC50 [2]: > 10 µM
IC50 [3]: > 10 µM
Cmax [10]: 161 ng/mL
Cmax [11]: 270 ng/mL
Cmax [12]: 92 ng/mL
MAD [4]: 11 mg/kg
Tmax [13]: 30 min
clearance [14]: 4.17 mL/min/kg
AUC [15]: 212 ng·h/mL
AUC [16]: 1100 ng·h/mL
AUC [17]: 271 ng·h/mL
bioavailability [18]: ~60%
bioavailability [19]: ~80%
bioavailability [20]: ~60%
Tmax [21]: 150 min
half-life [22]: 138 min
half-life [23]: 66 min
solubility [5]: 510 µg/mL (≈ 1130 µM)
Vd [24]: 0.86 L/kg
Vd [25]: 0.81 L/kg
Vd [26]: 1.6 L/kg
clearance [27]: 21.7 mL/min/kg
half-life [28]: 34.2 min
AUC [29]: 117 ng·h/mL
SMILES: COC[C@@H](NC(=O)c1ccc(Cl)s1)C(=O)Nc1ccc(N2CCOCC2=O)c(C)c1

IC50 [1]: 0.026 µM
IC50 [2]: > 10 µM
IC50 [3]: > 10 µM
SMILES: O=C(N[C@H](C(=O)Nc1ccc(N2CCOCC2=O)cc1)c1ccccc1)c1ccc(Cl)s1

IC50 [1]: 0.011 µM
IC50 [2]: > 10 µM
IC50 [3]: > 10 µM
MAD [4]: 6.5 mg/kg
solubility [5]: 41 µg/mL (≈ 94.1 µM)
SMILES: CC[C@@H](NC(=O)c1ccc(Cl)s1)C(=O)Nc1ccc(N2CCOCC2=O)c(C)c1

IC50 [1]: 0.029 µM
IC50 [2]: > 10 µM
IC50 [3]: > 10 µM
MAD [4]: 11 mg/kg
solubility [5]: 520 µg/mL (≈ 1190 µM)
SMILES: Cc1cc(NC(=O)[C@@H](CO)NC(=O)c2ccc(Cl)s2)ccc1N1CCOCC1=O

IC50 [1]: 0.039 µM
IC50 [2]: > 10 µM
IC50 [3]: > 10 µM
SMILES: CC(C)C[C@@H](NC(=O)c1ccc(Cl)s1)C(=O)Nc1ccc(-n2ccncc2=O)cc1

IC50 [1]: 0.13 µM
IC50 [2]: > 10 µM
IC50 [3]: > 10 µM
SMILES: CC(C)C[C@H](NC(=O)c1ccc(Cl)s1)C(=O)Nc1ccc(N2CCOCC2=O)cc1

IC50 [2]: > 10 µM
IC50 [3]: > 10 µM
SMILES: CCC[C@@H](NC(=O)Nc1ccc(Cl)cc1)C(=O)Nc1ccc(N2CCOCC2=O)cc1

IC50 [1]: 0.7 µM
IC50 [2]: > 10 µM
IC50 [3]: > 10 µM
SMILES: O=C(CNC(=O)c1ccc(Cl)s1)Nc1ccc(N2CCOCC2=O)cc1

IC50 [1]: 0.015 µM
IC50 [2]: > 10 µM
IC50 [3]: > 10 µM
MAD [4]: 2.8 mg/kg
solubility [5]: 134 µg/mL (≈ 318 µM)
SMILES: Cc1cc(NC(=O)[C@@H](C)NC(=O)c2ccc(Cl)s2)ccc1N1CCOCC1=O
